# Measured values from ChEMBL document CHEMBL1139875, “Discovery of 4-aminobutyric acid derivatives possessing anticonvulsant and antinociceptive activities: a hybrid pharmacophore approach” (2007).
# The source made the active and inactive calls. No cut-off for these calls is given here.
# Experiments:
# Mus musculus [1] = test: Anticonvulsant activity in Swiss Albino mouse at 300 mg/kg, ip after 0.5 hr by MES test; type: functional, organism-based; design: dose 300 mg/kg
# Procedure, shortened: (§1)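 Mice (Swiss, 20-25 g) given i.p. doses of 30, 100 and 300 mg/kg under ADD program protocols, three per group, examined at 0.5 and 4 h in MES, scPTZ, scSTY or scPIC seizure tests. Value is the minimum dose protecting half or more of the mice.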
# Mus musculus [2] = test: Anticonvulsant activity in Swiss Albino mouse at 300 mg/kg, ip after 4 hrs by MES test; type: functional, organism-based; design: dose 300 mg/kg; procedure, shortened: as §1
# Mus musculus [3] = test: Anticonvulsant activity in Swiss Albino mouse at 300 mg/kg, ip after 0.5 hr by scPTZ test; type: functional, organism-based; design: dose 300 mg/kg; procedure, shortened: as §1
# Mus musculus [4] = test: Anticonvulsant activity in Swiss Albino mouse at 300 mg/kg, ip after 0.5 hr by scSTY test; type: functional, organism-based; design: dose 300 mg/kg; procedure, shortened: as §1
# Mus musculus [5] = test: Anticonvulsant activity in Swiss Albino mouse at 300 mg/kg, ip after 4 hrs by scSTY test; type: functional, organism-based; design: dose 300 mg/kg; procedure, shortened: as §1
# Mus musculus [6] = test: Anticonvulsant activity in Swiss Albino mouse at 100 mg/kg, ip after 0.5 hr by scPIC test; type: functional, organism-based; design: dose 100 mg/kg; procedure, shortened: as §1
# Mus musculus [7] = test: Anticonvulsant activity in Swiss Albino mouse at 100 mg/kg, ip after 4 hrs by scPIC test; type: functional, organism-based; design: dose 100 mg/kg; procedure, shortened: as §1
# Mus musculus [8] = test: Neurotoxicity in Swiss Albino mouse at 300 mg/kg, ip after 0.5 hr by rotarod test; type: functional, organism-based; design: dose 300 mg/kg
# Procedure, shortened: (§2)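 Swiss mice (20-25 g) are trained on an accelerating rotorod (10 rpm, 3.2 cm rod), then injected i.p. at 30, 100 or 300 mg/kg, with three per group. Neurotoxicity means failure to keep equilibrium for at least 1 min in each of three trials, checked at 0.5 and 4 h. The value reported is the minimum dose affecting half or more of the mice.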
# Mus musculus [9] = test: Neurotoxicity in Swiss Albino mouse at 300 mg/kg, ip after 4 hrs by rotarod test; type: functional, organism-based; design: dose 300 mg/kg; procedure, shortened: as §2
# Mus musculus [10] = test: Analgesic activity in Swiss Albino mouse assessed as number of acetic acid-induced writhing per 30 min after 100 mg/kg, ip; type: functional; conditions: route intraperitoneal
# Procedure, shortened: (§3)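 Mice in groups of six dosed i.p. at 100 mg/kg, controls receiving 30% v/v PEG 400 in water. Writhing induced by i.p. 0.1 mL of 3% v/v acetic acid 1 h after drug. Writhes (abdominal stretch with at least one hind limb extended) counted over 30 min; % inhibition calculated. Mean ± SEM, Student's t test.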
# Mus musculus [11] = test: Analgesic activity in Swiss Albino mouse assessed as inhibition of acetic acid-induced writhing responses at 100 mg/kg, ip; type: functional; conditions: route intraperitoneal; procedure, shortened: as §3
# Rattus norvegicus [12] = test: Anti-dynamic allodynia effect in Sprague-Dawley rat SNL model assessed as latency to paw withdrawal 100 mg/kg, ip after 0.5 hr; type: functional; conditions: route intraperitoneal
# Procedure, shortened: (§4)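 Left L5 spinal nerve ligation rats, tested preoperatively and 9 days postoperatively, then given 100 mg/kg i.p. (vehicle 30% v/v PEG 400 in water). After 10 min acclimatization, plantar surface of affected paw stroked mildly with a cotton-bud; paw lift response recorded. n = 4; retested 0.5-2.5 h post-dose.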
# Rattus norvegicus [13] = test: Anti-dynamic allodynia effect in Sprague-Dawley rat SNL model assessed as latency to paw withdrawal 100 mg/kg, ip after 1 hr; type: functional; conditions: route intraperitoneal; procedure, shortened: as §4
# Rattus norvegicus [14] = test: Anti-dynamic allodynia effect in Sprague-Dawley rat SNL model assessed as latency to paw withdrawal 100 mg/kg, ip after 1.5 hrs; type: functional; conditions: route intraperitoneal; procedure, shortened: as §4
# Rattus norvegicus [15] = test: Anti-dynamic allodynia effect in Sprague-Dawley rat SNL model assessed as latency to paw withdrawal 100 mg/kg, ip after 2 hrs; type: functional; conditions: route intraperitoneal; procedure, shortened: as §4
# Rattus norvegicus [16] = test: Anti-dynamic allodynia effect in Sprague-Dawley rat SNL model assessed as latency to paw withdrawal 100 mg/kg, ip after 2.5 hrs; type: functional; conditions: route intraperitoneal; procedure, shortened: as §4
# Rattus norvegicus [17] = test: Antihyperalgesic effects in Sprague-Dawley rat CCI model assessed as duration of paw withdrawal at 100 mg/kg, ip after 0.5 hr; type: functional; conditions: route intraperitoneal
# Rattus norvegicus [18] = test: Antihyperalgesic effects in Sprague-Dawley rat CCI model assessed as duration of paw withdrawal at 100 mg/kg, ip after 1 hr; type: functional; conditions: route intraperitoneal
# Rattus norvegicus [19] = test: Antihyperalgesic effects in Sprague-Dawley rat CCI model assessed as duration of paw withdrawal at 100 mg/kg, ip after 1.5 hrs; type: functional; conditions: route intraperitoneal
# Rattus norvegicus [20] = test: Antihyperalgesic effects in Sprague-Dawley rat CCI model assessed as duration of paw withdrawal at 100 mg/kg, ip after 2 hrs; type: functional; conditions: route intraperitoneal
# Rattus norvegicus [21] = test: Antihyperalgesic effects in Sprague-Dawley rat CCI model assessed as duration of paw withdrawal at 100 mg/kg, ip after 2.5 hrs; type: functional; conditions: route intraperitoneal
# Rattus norvegicus [22] = test: Effect on spontaneous pain in Sprague-Dawley rat SNL model assessed as duration of paw withdrawal at 100 mg/kg, ip after 0.5 hr; type: functional; conditions: route intraperitoneal
# Procedure, shortened: (§5)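 Rats underwent left L5 spinal nerve ligation (Kim and Chung) under i.p. pentobarbital (65 mg/kg). Spontaneous pain is recorded for 5 min after 10 min acclimatization, as cumulative duration the ipsilateral paw is lifted, excluding locomotor lifts. Dosing is 100 mg/kg i.p. in 30% v/v PEG 400/water, with testing at 0.5–2.5 h. Four rats, mean ± SEM versus predrug, one-way ANOVA with Bonferroni.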
# Rattus norvegicus [23] = test: Effect on spontaneous pain in Sprague-Dawley rat SNL model assessed as duration of paw withdrawal at 100 mg/kg, ip after 1 hr; type: functional; conditions: route intraperitoneal; procedure, shortened: as §5
# Rattus norvegicus [24] = test: Effect on spontaneous pain in Sprague-Dawley rat SNL model assessed as duration of paw withdrawal at 100 mg/kg, ip after 1.5 hrs; type: functional; conditions: route intraperitoneal; procedure, shortened: as §5
# Rattus norvegicus [25] = test: Effect on spontaneous pain in Sprague-Dawley rat SNL model assessed as duration of paw withdrawal at 100 mg/kg, ip after 2 hrs; type: functional; conditions: route intraperitoneal; procedure, shortened: as §5
# Rattus norvegicus [26] = test: Effect on spontaneous pain in Sprague-Dawley rat SNL model assessed as duration of paw withdrawal at 100 mg/kg, ip after 2.5 hrs; type: functional; conditions: route intraperitoneal; procedure, shortened: as §5
# Rattus norvegicus [27] = test: Antihyperalgesic effects in Sprague-Dawley rat SNL model assessed as duration of paw withdrawal at 100 mg/kg, ip after 0.5 hr, ip; type: functional; conditions: route intraperitoneal
# Procedure, shortened: (§6)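 L5 SNL rats (n = 4), dosed 100 mg/kg i.p. (vehicle 30% v/v PEG 400 in water). Pin-prick to midplantar ipsilateral left hindpaw; withdrawal duration, mean of three responses; ≥2 s defined abnormal. Mean ± SEM; one-way ANOVA with Bonferroni versus predrug.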
# Rattus norvegicus [28] = test: Antihyperalgesic effects in Sprague-Dawley rat SNL model assessed as duration of paw withdrawal at 100 mg/kg, ip after 1 hr, ip; type: functional; conditions: route intraperitoneal; procedure, shortened: as §6
# Rattus norvegicus [29] = test: Antihyperalgesic effects in Sprague-Dawley rat SNL model assessed as duration of paw withdrawal at 100 mg/kg, ip after 1.5 hrs, ip; type: functional; conditions: route intraperitoneal; procedure, shortened: as §6
# Rattus norvegicus [30] = test: Antihyperalgesic effects in Sprague-Dawley rat SNL model assessed as duration of paw withdrawal at 100 mg/kg, ip after 2 hrs, ip; type: functional; conditions: route intraperitoneal; procedure, shortened: as §6
# Rattus norvegicus [31] = test: Antihyperalgesic effects in Sprague-Dawley rat SNL model assessed as duration of paw withdrawal at 100 mg/kg, ip after 2.5 hrs, ip; type: functional; conditions: route intraperitoneal; procedure, shortened: as §6
# Rattus norvegicus [32] = species on record: Rattus norvegicus; test: Anti-dynamic allodynic effect in Sprague-Dawley rat CCI model assessed as latency to paw withdrawal after 0.5 hr; type: functional
# Procedure, shortened: (§7)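 Rats with sciatic nerve chronic constriction injury (pentobarbital 65 mg/kg i.p. anaesthesia), baseline and day 9 testing, then drug per randomization table. After 10 min acclimatization, affected plantar surface stroked mildly with a cotton-bud; paw lift recorded. n = 4; retested 0.5-2.5 h post-dose.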
# Rattus norvegicus [33] = species on record: Rattus norvegicus; test: Anti-dynamic allodynic effect in Sprague-Dawley rat CCI model assessed as latency to paw withdrawal after 1 hr; type: functional; procedure, shortened: as §7
# Rattus norvegicus [34] = species on record: Rattus norvegicus; test: Anti-dynamic allodynic effect in Sprague-Dawley rat CCI model assessed as latency to paw withdrawal after 1.5 hr; type: functional; procedure, shortened: as §7
# Rattus norvegicus [35] = species on record: Rattus norvegicus; test: Anti-dynamic allodynic effect in Sprague-Dawley rat CCI model assessed as latency to paw withdrawal after 2 hr; type: functional; procedure, shortened: as §7
# Rattus norvegicus [36] = species on record: Rattus norvegicus; test: Anti-dynamic allodynic effect in Sprague-Dawley rat CCI model assessed as latency to paw withdrawal after 2.5 hr; type: functional; procedure, shortened: as §7
compound,measurement,setting,value
O=C(O)CCCNC(=O)N/N=C/c1ccc(Cl)cc1,Activity,Mus musculus [1],inactive
same,Activity,Mus musculus [2],inactive
same,Activity,Mus musculus [3],inactive
same,Activity,Mus musculus [4],Active
same,Activity,Mus musculus [5],Active
same,Activity,Mus musculus [6],Active
same,Activity,Mus musculus [7],Active
same,Activity,Mus musculus [8],inactive
same,Activity,Mus musculus [9],inactive
same,Activity,Mus musculus [10],59.3
same,inhibition in vivo at 100 mg/kg,Mus musculus [11],68%
same,Activity,Rattus norvegicus [12],4.5 s
same,Activity,Rattus norvegicus [13],4.2 s
same,Activity,Rattus norvegicus [14],11.3 s
same,Activity,Rattus norvegicus [15],0.8 s
same,Activity,Rattus norvegicus [16],0.35 s
same,Activity,Rattus norvegicus [17],7.9 s
same,Activity,Rattus norvegicus [18],7.8 s
same,Activity,Rattus norvegicus [19],4.4 s
same,Activity,Rattus norvegicus [20],4.2 s
same,Activity,Rattus norvegicus [21],7.2 s
same,Activity,Rattus norvegicus [22],33.1 s
same,Activity,Rattus norvegicus [23],14 s
same,Activity,Rattus norvegicus [24],12.7 s
same,Activity,Rattus norvegicus [25],11.2 s
same,Activity,Rattus norvegicus [26],15.9 s
same,Activity,Rattus norvegicus [27],24.6 s
same,Activity,Rattus norvegicus [28],17.3 s
same,Activity,Rattus norvegicus [29],12.3 s
same,Activity,Rattus norvegicus [30],5.6 s
same,Activity,Rattus norvegicus [31],17.9 s
same,Activity,Rattus norvegicus [32],14.9 s
same,Activity,Rattus norvegicus [33],3.5 s
same,Activity,Rattus norvegicus [34],1.1 s
same,Activity,Rattus norvegicus [35],14.5 s
same,Activity,Rattus norvegicus [36],13 s
